Here are results for 15 compounds from ChEMBL document CHEMBL4007469, “Design and synthesis of dalbergin analogues and evaluation of anti-osteoporotic activity” (Bioorg Med Chem Lett, 2017).

Each structure is given as a SMILES string. The source made the active and inactive calls. The rule behind the calls is not given here.

Tested on in the first experiment: not listed separately
Kind of experiment: Induction of osteoblast differentiation in mouse calvarial cells assessed as increase in ALP activity using PNPP as substrate after 48 hrs. In kind it is functional, cell-based. Particulars: Calvarial cell.
Take `CCN1CCN(CCCCCOc2cc3c(-c4ccccc4)cc(=O)oc3cc2OC)CC1`: the EC50 (commonly the concentration at which the effect is half-maximal) worked out at 12400 nM.
Still for that read-out and setting: to `COc1cc2oc(=O)cc(-c3ccccc3)c2cc1OCCCN1CCN(C)CC1` belongs 9.42 nM.
With `CCN1CCN(CCCOc2cc3c(-c4ccccc4)cc(=O)oc3cc2OC)CC1`, the EC50 is 27.9 nM.
`COc1cc2oc(=O)cc(-c3ccccc3)c2cc1OCCCl`: the EC50 stood at 19.4 nM.
The same measure, in the same setting: to `COc1cc2oc(=O)cc(-c3ccccc3)c2cc1OCCCCCN1CCCCC1` belongs 10.8 nM; to `COc1cc2oc(=O)cc(-c3ccccc3)c2cc1OC(=O)Cc1cccs1`, 7.4 nM.
Still for that read-out and setting: to `CCN1CCN(CCOc2cc3c(-c4ccccc4)cc(=O)oc3cc2OC)CC1` belongs 13.6 nM; to `COc1cc2oc(=O)cc(-c3ccccc3)c2cc1OC(=O)c1ccc(Br)cc1`, 0.8 nM.
On the same count and under the same terms, the result for `COc1cc2oc(=O)cc(-c3ccccc3)c2cc1OCCCN1CCCCC1` reads 7.6 nM; that for `C/C=C(\C)C(=O)Oc1cc2c(-c3ccccc3)cc(=O)oc2cc1OC`, 1.1 nM.
Turning to `COc1cc2oc(=O)cc(-c3ccccc3)c2cc1OCCCCCN1CCOCC1`, the half-maximal effective concentration (EC50) worked out at 900 nM.
On the same count and under the same terms, to `COc1cc2oc(=O)cc(-c3ccccc3)c2cc1OCCN1CCN(C)CC1` belongs 14.8 nM; to `COc1cc2oc(=O)cc(-c3ccccc3)c2cc1OCCCCCBr`, 5.7 nM.
Same read-out and setting: the result for `COc1cc2oc(=O)cc(-c3ccccc3)c2cc1OCCCBr` reads 5.9 nM; that for `COc1cc2oc(=O)cc(-c3ccccc3)c2cc1OCCN1CCOCC1`, 11.7 nM.

Tested on in another experiment: not listed separately
In words: Induction of osteoblast differentiation in mouse calvarial cells assessed as compound concentration required for maximum increase in ALP activity using PNPP as substrate after 48 hrs. The class given is functional, Calvarial cell.
Conditions: not given
As to `COc1cc2oc(=O)cc(-c3ccccc3)c2cc1OCCCN1CCN(C)CC1`, the “Concentration giving maximal ALP increase” value is listed as 100 pM.
Same read-out and setting: the result for `CCN1CCN(CCCOc2cc3c(-c4ccccc4)cc(=O)oc3cc2OC)CC1` reads 10000 pM; that for `COc1cc2oc(=O)cc(-c3ccccc3)c2cc1OCCCl`, 1 pM; that for `COc1cc2oc(=O)cc(-c3ccccc3)c2cc1OCCCCCN1CCCCC1`, 1 pM.
Same read-out and setting: to `COc1cc2oc(=O)cc(-c3ccccc3)c2cc1OC(=O)Cc1cccs1` belongs 10000 pM; to `CCN1CCN(CCOc2cc3c(-c4ccccc4)cc(=O)oc3cc2OC)CC1`, 1 pM.
On the same count and under the same terms, to `COc1cc2oc(=O)cc(-c3ccccc3)c2cc1OC(=O)c1ccc(Br)cc1` belongs 1e+06 pM; to `COc1cc2oc(=O)cc(-c3ccccc3)c2cc1OCCCN1CCCCC1`, 1 pM.
Regarding `C/C=C(\C)C(=O)Oc1cc2c(-c3ccccc3)cc(=O)oc2cc1OC`, the “Concentration giving maximal ALP increase” value worked out at 1e+06 pM.
The same measure, in the same setting: to `COc1cc2oc(=O)cc(-c3ccccc3)c2cc1OCCCCCN1CCOCC1` belongs 10000 pM; to `COc1cc2oc(=O)cc(-c3ccccc3)c2cc1OCCN1CCN(C)CC1`, 1 pM.
`COc1cc2oc(=O)cc(-c3ccccc3)c2cc1OCCCCCBr`: the “Concentration giving maximal ALP increase” value turned out to be 10000 pM.
As to `COc1cc2oc(=O)cc(-c3ccccc3)c2cc1OCCCBr`, the “Concentration giving maximal ALP increase” value came out at 100 pM.
As to `COc1cc2oc(=O)cc(-c3ccccc3)c2cc1OCCN1CCOCC1`, the “Concentration giving maximal ALP increase” value was found to be 1 pM.

Another experiment deals with Calvarial cell. Kind of experiment: Induction of mineralization in mouse calvarial cells assessed as calcium nodule formation at Emax incubated for 12 days by alizarin red-S staining based spectrophotometric method. In kind it is functional.
Conditions: not given
The gist of the method: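 Primary mouse calvarial osteoblasts treated with or without compound for 12 days, fixed in 4% formaldehyde, stained with alizarin red-S, and the stain extracted and quantified by the acetic acid method.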
For the compound `COc1cc2oc(=O)cc(-c3ccccc3)c2cc1OCCCCCN1CCCCC1`, the outcome was Active.
On the same count and under the same terms, the result for `CCN1CCN(CCOc2cc3c(-c4ccccc4)cc(=O)oc3cc2OC)CC1` reads “Active”; that for `COc1cc2oc(=O)cc(-c3ccccc3)c2cc1OCCCN1CCCCC1`, “Active”; that for `COc1cc2oc(=O)cc(-c3ccccc3)c2cc1OCCCCCN1CCOCC1`, “Active”.
Same read-out and setting: to `COc1cc2oc(=O)cc(-c3ccccc3)c2cc1OCCN1CCN(C)CC1` belongs “Active”; to `COc1cc2oc(=O)cc(-c3ccccc3)c2cc1OCCCCCBr`, “Active”; to `COc1cc2oc(=O)cc(-c3ccccc3)c2cc1OCCCBr`, “Active”.
Still for that read-out and setting: to `COc1cc2oc(=O)cc(-c3ccccc3)c2cc1OCCN1CCOCC1` belongs “Active”.
